Most compounds without a hit are left out; they make up all but 2.2% or so of the library.
ARFGAP1 inhibitor: inhibitors of rat ARFGAP1 GAP activity, primary screen, biochemical, fluorescence polarization, GDP tracer; Arfgap1-stimulated ARF1 GTP hydrolysis, GDP FP detection; inhibition, % at 16.5 µM; hit rate 0.26% among 360,000; ADP-ribosylation factor GTPase-activating protein 1 (Rattus norvegicus), Q62848; AID 651572, 2012;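 active means inhibition above a per-plate limit, mean inhibition of low control wells plus 3 SD, cut at about 25% in these data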;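 further: 0% = DMSO wells with enzyme and 100% = wells lacking Arfgap1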
Target sequence (Q62848 1-136 limits assumed): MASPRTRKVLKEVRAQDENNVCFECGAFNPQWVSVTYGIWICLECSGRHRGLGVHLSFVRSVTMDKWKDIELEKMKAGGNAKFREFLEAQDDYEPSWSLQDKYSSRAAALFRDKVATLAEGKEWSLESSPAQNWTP
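Material: rat Arfgap1 catalytic domain, aa 1-136; also added: human ARF1(Δ1-17)-GTP substrate; compound dosing: one concentration, 16.5 µM, DMSO 1.26%; incubation: GTP hydrolysis reaction 2 h at 25 °C; measured by: Tracer-displacement fluorescence polarization with EDTA stop, 620/688 nm; evaluation: % inhibition from polarization; repeats: one replicate per compound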
ASAP1 inh: inhibitors of human ASAP1 ArfGAP activity, primary screen, biochemical, fluorescence polarization; Arf-GAP with SH3 domain, ANK repeat and PH domain-containing protein 1 (Homo sapiens), …; ASAP1-stimulated ARF1 GTP hydrolysis, GDP FP detection; inhibition, % at 16.5 µM; hit rate 0.19% among 360,000; in the data active means inhibition above about 25%;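 further: 0% = vehicle with enzyme and substrate and 100% = no enzyme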
rCAG RNA binder: binders of r(CAG) RNA repeats, primary screen, biochemical, fluorescence; r(CAG) RNA repeat, TO-PRO-1 dye displacement fluorescence; AID 651821, 2012; hit rate 1.3% among 370,000; inhibition, % at 3 µM;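 active means inhibition above the plate cutoff, the mean of all test compounds on that plate plus 3 SD, cut at about 35% in these data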;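 further: 0% = DMSO alone and 100% = 100 µM mitoxantrone as full dye displacement; higher means more dye released from RNA so lower well fluorescence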
NadD inh: inhibitors of S. aureus NadD, primary screen, biochemical, colorimetric, uHTS; purified NadD enzyme, colorimetric absorbance read-out; Nicotinate-nucleotide adenylyltransferase NadD (Staphylococcus aureus N315); hit rate 0.78% among 360,000; AID 602399, 2012; inhibition, % at 20 µM; in the data active means inhibition above about 26%
ARFGAP1 confirm: ARFGAP1 inhibitor hit confirmation, biochemical, fluorescence polarization, triplicate; AID 651608, 2012; hit rate 30% among 890; inhibition, % at 16.5 µM; ARFGAP1-stimulated ARF1 GTP hydrolysis, GDP tracer FP; shares compounds with ARFGAP1 inhibitor;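 active means average inhibition over triplicates above the hit cutoff set in the earlier primary screen, cut at about 25% in these data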;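 further: 0% = Arfgap1 plus ARF1-GTP with DMSO and 100% = wells lacking Arfgap1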
Target sequence (Q62848 whole entry, looked up): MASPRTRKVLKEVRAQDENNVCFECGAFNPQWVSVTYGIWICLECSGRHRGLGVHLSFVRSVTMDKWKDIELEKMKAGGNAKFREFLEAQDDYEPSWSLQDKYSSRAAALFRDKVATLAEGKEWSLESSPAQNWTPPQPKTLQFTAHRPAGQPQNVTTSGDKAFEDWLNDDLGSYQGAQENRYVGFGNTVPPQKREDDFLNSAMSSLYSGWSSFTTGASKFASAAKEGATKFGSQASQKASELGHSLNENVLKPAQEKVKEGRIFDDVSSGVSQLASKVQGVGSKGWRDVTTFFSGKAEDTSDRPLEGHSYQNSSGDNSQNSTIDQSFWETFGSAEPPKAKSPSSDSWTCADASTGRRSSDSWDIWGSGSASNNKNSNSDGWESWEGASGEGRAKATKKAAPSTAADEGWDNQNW
An asterisk follows results filed as active; x = not tested or not shown.

SMILES	ARFGAP1 inhibitor	ASAP1 inh	rCAG RNA binder	NadD inh	ARFGAP1 confirm
O=C1CSc2ccc(C(=O)N3CCCC(C(=O)N4CCCN(Cc5ccccc5)CC4)C3)cc2N1 (stereo not drawn)	x	x	2.1	x	x
CC1(C(=O)Nc2cccc(C(F)(F)F)c2)Cc2c(-c3cccc(C(F)(F)F)c3)ccnc2O1 (stereo not drawn)	33.7*	4.3	0.0	5.0	11.4
CC(=O)Nc1ccc(-c2csc(NC(=O)Cc3cccc(F)c3)n2)cc1	31.2*	12.2	9.7	-8.9	12.6
O=C(CSc1ccncc1)Nc1ccc(S(=O)(=O)Nc2nccs2)cc1	-5.9	6.7	13.8	-6.6	x
COC(=O)C1=C(C)N(Cc2cccc(C(F)(F)F)c2)C(=NCc2ccc(C(F)(F)F)cc2)NC1c1ccc(C(F)(F)F)cc1 (stereo not drawn)	32.5*	19.3	3.5	x	15.6
Clc1cccc(Nc2nc(-c3ccncc3)nc3ccccc23)c1	39.3*	7.5	-1.1	-7.6	50.1*
CCCOc1ccc(OCCNC2CCCC2)cc1	26.2*	-5.2	5.8	3.9	3.2
O=C(NCCCCc1ccccc1)c1cccc(NC(=O)c2ccccc2)c1	1.4	15.5	0.5	-5.0	x
Cc1[nH]c2ccccc2c1CC(=O)Nc1ccc(Nc2ccccc2)cc1	28.9*	9.2	13.0	x	25.2*
Cc1cc(O)c(C(C)C)cc1C1(c2cc(C(C)C)c(O)cc2C)OC(=O)c2ccccc21	27.2*	18.0	1.2	8.9	19.5
COCCN1C(=O)[C@H]2C[C@@]13O[C@H](c1ccc(C(F)(F)F)cc1)N=C3C[C@H](c1ccccc1)[C@H]2C	-10.5	-10.3	-0.8	x	x
Cc1cc(NC(=O)NC(=O)c2ccccc2NC(=O)CN(C)C)ccc1Oc1ncc(Br)cn1	30.6*	4.9	-0.6	-2.1	5.6
COc1cccc(/C=C/c2nc3c(cnn3-c3ccccc3)c(=O)[nH]2)c1	27.7*	16.6	4.7	-1.1	4.7
O=C(NNC1OC(CO)C(O)C(O)C1O)c1cccnc1 (stereo not drawn)	0.4	-8.9	-1.5	-0.4	x
COc1ccccc1C(=O)N1CCN(C(=O)[C@@H](Cc2ccccc2)NC(=O)[C@H]2O[C@@H](n3ccc(N)nc3=O)[C@H](O)[C@@H]2O)CC1	-11.9	-3.0	2.3	x	x
COc1cc(/C=N/NC2=NCCCCC2)ccc1O	0.0	17.6	-0.7	-3.4	x
O=C(Nc1ccc(OC(F)(F)F)cc1)C1CCCN(C(=O)c2ccc(Cl)cc2)C1 (stereo not drawn)	24.9*	13.7	0.8	-8.2	6.3
Cc1ccc2nc(SCC(=O)N3CCCC3)nc(=O)n2c1	60.8*	21.1	-4.1	-3.6	43.5*
CCn1c(=S)[nH]c2scc(-c3cccs3)c2c1=O	3.3	-6.0	7.1	-3.2	x
COc1ccccc1CNC(=O)CSc1nc(N)c(C#N)c(-c2cccs2)c1C#N	42.2*	-11.2	6.1	-5.2	30.2*
COC(=O)[C@]12C[C@H](CC(=O)N3CCCCC3)C(=O)N(CCc3ccc(OC)c(OC)c3)C1=C[C@H](C1CCCC1)O[C@@H]2C	x	x	0.1	x	x
Cc1cc(C2(c3ccc(O)c(C)c3)OC(=O)c3ccccc32)ccc1O	19.7	-3.2	10.7	-6.1	x
Cc1nc2sc(C(=O)NC3CC3)c(N)c2c(C)c1Cl	x	x	3.8	x	x
CC(C)[C@H](Nc1ccc(C(F)(F)F)cc1[N+](=O)[O-])C(=O)O	-2.1	8.8	4.2	0.7	x
CN(Cc1cccc(F)c1)C(=O)c1ccc(S(=O)(=O)N2CCCCCC2)cc1	11.2	-6.4	-2.5	-3.1	x
SMILES	ARFGAP1 inhibitor	ASAP1 inh	rCAG RNA binder	NadD inh	ARFGAP1 confirm
Cc1ccc(-c2cc(-c3nnc4sc(COc5ccccc5)nn34)[nH]n2)cc1	x	x	7.2	x	x
COc1cccc(/C=N/NC(=O)c2oc3nc(-c4ccccc4)cc(-c4ccco4)c3c2N)c1	0.6	-2.7	9.9	8.8	x
Cc1ccc(Cn2cc(CN(C(C)(C)C)S(=O)(=O)c3ccccc3Br)nn2)cc1	x	x	-1.1	x	x
COc1ccc(Nc2nnc(-c3ccc(C(N)=O)cc3)c3ccccc23)cc1	-6.3	-4.2	1.6	-4.0	x
CC1CCCN(S(=O)(=O)c2ccc(C(=O)Nc3ccccc3-c3nc4ccccc4[nH]3)cc2)C1 (stereo not drawn)	-4.0	1.6	5.3	5.4	x
O=C(NCCc1ccc(F)cc1)c1cccc(NC(=O)c2ccccc2)c1	37.0*	12.8	-1.3	-11.9	3.1
Cc1cccc(Nc2ncccc2C(=O)NCc2cccs2)c1C	26.2*	7.7	-0.1	-2.7	7.2
Brc1ccc(CN2CCN(c3ncc(Cc4ccccc4)cn3)CC2)cc1	-1.1	1.5	2.9	x	x
Cc1nc2ccc(C(=O)N3c4ccccc4N=C(c4ccc(C(F)(F)F)cc4)C3C(=O)NC(C)(C)C)cc2[nH]1 (stereo not drawn)	25.7*	8.6	4.2	x	-0.8
COc1cccc(/C=N/n2c(N)c(S(=O)(=O)c3cccs3)c3nc4ccccc4nc32)c1	12.1	-4.1	0.9	5.8	x
COc1ccc(NC(=O)c2cc(-c3cc(Cl)ccc3OC)n[nH]2)cc1OC	28.2*	11.0	6.6	-4.3	22.1
COC(=O)C1=C(C)N(Cc2ccc(C(F)(F)F)cc2)C(=NCc2ccccc2)NC1c1cccc(F)c1 (stereo not drawn)	2.5	-8.4	8.6	x	x
O=C(Nc1ccc(Cl)cc1)OCc1cn(-c2ccc(Cl)cc2)nn1	68.1*	77.9*	-1.3	0.2	52.6*
O=c1[nH]c(/C=C2\C=Nc3ccccc32)c(O)n1Cc1ccccc1F	25.0*	16.4	25.2	-5.3	15.5
COC(=O)C1=C(C)N(Cc2cccc(C(F)(F)F)c2)C(=NCc2ccc(C(F)(F)F)cc2)NC1c1cccc(F)c1 (stereo not drawn)	29.4*	2.7	4.8	x	5.6
COc1ccc(NC(=O)c2c3c(nc4ccccc24)CCN(Cc2ccccc2)C3)c(OC)c1	24.8*	8.4	-1.4	8.7	6.1
O=C(CSc1nnc(SCc2cccc3ccccc23)s1)N/N=C/c1c[nH]c2ccccc12	31.5*	-2.5	17.4	21.4	16.8
CCOC(=O)CN1Cc2cccc(C(=O)O)c2C1=O	25.3*	-0.4	7.0	-5.7	0.6
CCc1cc(C(=O)NNC(=O)CCl)sc1C	24.8*	-2.2	1.4	-2.1	-4.5
Cc1ccc2nc(Nc3nc(CSc4nc5ccccc5s4)cc(=O)[nH]3)nc(C)c2c1	24.8*	-2.0	4.3	26.1	-3.8
Nc1nnnn1CC(=O)N/N=C/c1cc([N+](=O)[O-])ccc1Cl	6.3	5.2	-0.5	0.6	x

Compound activity deposited in PubChem BioAssay by several laboratories.
